Compound activity from PubChem.
RanGTP-Impb inh: inhibitors of RanGTP-importin-beta interaction, primary screen, biochemical, FRET, CFP-Ran, YFP-importin-beta, homogeneous; cell-free CFP-Ran/YFP-importin-beta FRET ratio; inhibition, % (concentration not given with the values); 1.1% of 300,000 active; AID 2216;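 active = more than half of the replicate wells show a fall in the fluorescence ratio signal beyond about 16%, limit read from the data, passing the limit was not always enough; inconclusive = exactly half of the replicate wells pass the set limit; inactive = fewer than half of replicates pass the limit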;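 also: 0% = DMSO wells and 100% = Ran loaded with GDP instead of GTP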
Runt-SMMHC FRET: Runt domain-CBFb-SMMHC interaction inhibition; Cerulean-Runt/Venus-CBFb-SMMHC FRET ratio 530/480, 1 h; 0.74% of 220,000 active; Q01196+Q13951; inhibition, % at 20 µM; AID 1434;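 active = mean inhibition across duplicate retests at 20 µM reaching about 50%, limit read from the data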;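 also: 0% = DMSO wells and 100% = wells with excess untagged CBFb-SMMHC; inhibitors lower the FRET ratio by blocking Runt binding to CBFb-SMMHC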
Hck-Nef inh: human Hck-Nef kinase inhibition. P08631. Recombinant Hck-YEEI plus Nef, Z-Lyte FRET kinase assay. inhibition, % at 20 µM. 0.68% of 220,000 active. AID 463187;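 active = Hck-Nef kinase inhibition above about 50%, limit read from the data; inactive = inhibition below that limit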;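 also: 0% = DMSO with Hck plus Nef and 100% = Hck alone without Nef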
Target sequence (P08631 whole entry, looked up): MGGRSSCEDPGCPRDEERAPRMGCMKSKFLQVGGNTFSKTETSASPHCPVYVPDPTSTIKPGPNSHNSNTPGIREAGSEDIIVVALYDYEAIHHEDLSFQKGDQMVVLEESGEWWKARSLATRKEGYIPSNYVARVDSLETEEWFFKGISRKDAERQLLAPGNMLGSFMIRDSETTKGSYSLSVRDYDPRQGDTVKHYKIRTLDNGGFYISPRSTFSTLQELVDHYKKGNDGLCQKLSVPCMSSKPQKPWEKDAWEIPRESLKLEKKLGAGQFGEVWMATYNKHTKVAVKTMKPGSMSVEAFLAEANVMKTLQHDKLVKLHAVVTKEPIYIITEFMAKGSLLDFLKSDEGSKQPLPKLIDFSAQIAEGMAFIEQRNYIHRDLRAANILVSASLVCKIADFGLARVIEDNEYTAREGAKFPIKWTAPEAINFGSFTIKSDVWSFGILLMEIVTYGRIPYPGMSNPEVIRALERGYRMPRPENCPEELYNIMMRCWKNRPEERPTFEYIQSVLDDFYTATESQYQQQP
Runt-CBFb FRET: blocks binding of human RUNX1 Runt domain to CBFb | Q01196+Q13951 | AID 1496 | 0.46% of 220,000 active | inhibition, % at 20 µM | Cerulean-Runt/Venus-CBFb FRET ratio 530/480, 1 h;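 active = inhibition over about 50% at 20 µM in the single-dose screen, limit read from the data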;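 also: 0% = DMSO wells and 100% = excess unlabeled CBFb competitor control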
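Measured by: fluorescence energy transfer, 422 nm excitation, 530/480 nm emission; test system: Cerulean-tagged RUNX1 Runt domain (FRET donor) fusion protein; buffer or medium: Tris pH 7.5 buffer with BSA; compound: one dose, 20 µM compound, 1% DMSO; times: two 1 h room-temperature incubations shielded from light; benchmarks: unlabeled CBFb 5 µM, positive control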
An asterisk follows results filed as active. In the library only some 1.7% were active in any assay of this set; here they are far more common.

For Cc1ccc(-c2ccc(/C=N\NC(=O)c3cc4c(ccc5ccccc54)o3)o2)cc1[N+](=O)[O-] the results were RanGTP-Impb inh 4, Runt-SMMHC FRET -8, Hck-Nef inh 28 and Runt-CBFb FRET -1.
For O=C(COC(=O)C1=COCCO1)NC1CCCCC1 the results were RanGTP-Impb inh 2.
COc1ccc(-n2nc(C(=O)NCC(=O)NCC3CCCO3)c3ccccc3c2=O)c(OC)c1 (centres undefined) was read as RanGTP-Impb inh inconclusive, Runt-SMMHC FRET 2, Hck-Nef inh -1 and Runt-CBFb FRET -2.
`CCOc1ccccc1CN1CCN(CC2=Cc3cc(OC)ccc3OC2)CC1CCO` (centres undefined) gave RanGTP-Impb inh 2, Runt-SMMHC FRET -3, Hck-Nef inh -6 and Runt-CBFb FRET -3.
`OCc1nc2c(ccc3ccccc32)[nH]1` gave RanGTP-Impb inh -2.
`CCc1cccc(C)c1NC(=S)N(CCN(C)C)Cc1cccs1` gave RanGTP-Impb inh 54*, Runt-SMMHC FRET 2, Hck-Nef inh -9 and Runt-CBFb FRET 2.
Screening O=C(Nc1cccc(Cl)c1)c1cc2c(=O)n3ccccc3nc2s1 returned RanGTP-Impb inh 91*.
CC(=O)Nc1ccc(S(=O)(=O)Nc2ccc3c(c2)C(=O)OC3)cc1 was read as Runt-SMMHC FRET 1, Hck-Nef inh 11 and Runt-CBFb FRET 0.
Screening COC(=O)c1c(Cl)c2n3ccccc3c(C)c(-c3ccccc3)c-2c1C(=O)OC returned RanGTP-Impb inh 19*, Runt-SMMHC FRET -7, Hck-Nef inh 2 and Runt-CBFb FRET 1.
Cc1ccc2nc3c(cc(C#N)c(=N)n3Cc3cccnc3)c(=O)n2c1 was read as RanGTP-Impb inh 94* and Hck-Nef inh 16.
`CCOc1ccc(Oc2ccc(Cl)cc2NC(=O)C2=COCCO2)cc1` gave RanGTP-Impb inh 7.
CCN(CC)CCNc1nc2nonc2nc1NCCN(CC)CC was read as RanGTP-Impb inh -3, Runt-SMMHC FRET 2, Hck-Nef inh 30 and Runt-CBFb FRET -1.
`CCCC(=O)NC(Nc1ccccc1F)C(Cl)(Cl)Cl` (centres undefined) gave RanGTP-Impb inh 0, Runt-SMMHC FRET -4, Hck-Nef inh -2 and Runt-CBFb FRET 67*.
For COC(=O)c1ccc(C(=O)NC2CCCc3c2cnn3-c2cc(F)cc(F)c2)nc1 (centres undefined) the results were RanGTP-Impb inh 1.
`O=C(NCc1ccco1)c1cc2ccc(O)cc2oc1=O` gave RanGTP-Impb inh 158*, Runt-SMMHC FRET 58*, Hck-Nef inh active and Runt-CBFb FRET 18.
For CC(=O)c1sc(Nc2nc3ccc(F)cc3s2)nc1C the results were RanGTP-Impb inh 47*, Runt-SMMHC FRET 79*, Hck-Nef inh 37 and Runt-CBFb FRET 59*.
CN(CC1CCCN(CCc2cccc(C(F)(F)F)c2)C1)C(=O)c1cc2ccccc2o1 (centres undefined) was read as RanGTP-Impb inh 2.
Screening COC(=O)c1noc(C)c1-c1ccnn1C(=O)c1ccc(C)cc1 returned RanGTP-Impb inh 12*, Runt-SMMHC FRET -6, Hck-Nef inh -152 and Runt-CBFb FRET -1.
For Cc1ccc(S(=O)(=O)N(CC(=O)N2CCOCC2)CC(=O)N2CCOCC2)cc1 the results were RanGTP-Impb inh 32*, Runt-SMMHC FRET 4, Hck-Nef inh 5 and Runt-CBFb FRET 0.
CC(C)n1cnc2c(N(C)c3cccc(Cl)c3)nc(N(CCO)CCO)nc21 was read as RanGTP-Impb inh 5, Runt-SMMHC FRET -1, Hck-Nef inh 23 and Runt-CBFb FRET 1.
For COc1cc(-n2nc(C)c3c2OC(N)=C(C#N)C3c2ccccc2)c(Cl)c(Br)c1O (centres undefined) the results were RanGTP-Impb inh 65*, Runt-SMMHC FRET 8, Hck-Nef inh 1 and Runt-CBFb FRET 5.
Screening COc1ccc(CCNC(=O)CCc2ccc(S(=O)(=O)NCC(C)C)cc2)cc1OC returned RanGTP-Impb inh 1, Runt-SMMHC FRET 0, Hck-Nef inh 17 and Runt-CBFb FRET -3.
Screening CCn1c(/C=C/c2c(C)[nH]c3ccccc23)nc2ccccc2c1=O returned RanGTP-Impb inh -26, Runt-SMMHC FRET 59*, Hck-Nef inh 3 and Runt-CBFb FRET 19.
`Cc1cc(C)cc(NC(=O)CSc2nc(=O)n3cc(C)ccc3n2)c1` gave RanGTP-Impb inh 3.
For COc1ccc(CNC(=O)[C@H](C)NC(=O)N2CCn3c2nc2ccccc23)cc1 the results were RanGTP-Impb inh 9.
